Source: ChEMBL document CHEMBL2034867, “S-Farnesyl-Thiopropionic Acid (FTPA) Triazoles as Potent Inhibitors of Isoprenylcysteine Carboxyl Methyltransferase” (ACS Med Chem Lett, 2012)
Active and inactive are the calls of the source. The rule behind the calls is not given here.

What was measured:
[1] = molecular target: T1, Protein-S-isoprenylcysteine O-methyltransferase (Homo sapiens, UniProt O60725); test: Inhibition of ICMT in cell free system
[2] = molecular target: T1, Protein-S-isoprenylcysteine O-methyltransferase; test: Specific activity at ICMT at 10 uM relative to AFC
Summary of the method: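 Single-point vapor diffusion assay at 10 μM inhibitor. Icmt specific activity is expressed as percent of the no-inhibitor AFC control.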

MEF [3] = test: Cytotoxicity against icmt-positive MEF cells after 5 days by MTT assay; format: functional, cell-based; settings: Mus musculus, 120 h
Summary of the method: (§1)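 MEFs from Icmt+/+ or Icmt–/– animals were seeded at 1000 cells/well in DMEM with 10% FBS for 24 h. Medium was then changed to DMEM with 5% FBS containing compound at various concentrations, or 0.1% DMSO. After 5 days, MTT (5 mg/mL) was added for 4 h at 37 °C. Medium was removed, formazan dissolved in DMSO, and absorbance read at 590 nm.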

MEF [4] = test: Cytotoxicity against icmt-double mutant MEF cells after 5 days by MTT assay; format: cell-based; settings: Mus musculus, 120 h; summary of the method: as §1
[5] = Cytotoxicity against human PA-TU-8902 cells after 5 days by MTT assay; format: functional, cell-based; settings: PaTu 8902, 120 h
[6] = molecular target: T1, Protein-S-isoprenylcysteine O-methyltransferase; test: Inhibition of Icmt-mediated GFP-K-Ras membrane localization in human Jurkat T cells at 10 uM after 24 hrs by fluorescent microscopic analysis; format: cell-based
Summary of the method: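 Jurkat T cells (E6.1) were transfected with GFP-K-Ras and treated for 24 h with compound, vehicle, or 25 μM simvastatin. Cells were placed on poly-L-lysine-coated coverslips (100 μg/mL) and fixed in 3.7% formaldehyde for 10 min. GFP localization was scored by fluorescence microscopy in random fields of 100 cells as normal membrane, partial mislocalization or complete mislocalization.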

T1 sequence (O60725 whole entry): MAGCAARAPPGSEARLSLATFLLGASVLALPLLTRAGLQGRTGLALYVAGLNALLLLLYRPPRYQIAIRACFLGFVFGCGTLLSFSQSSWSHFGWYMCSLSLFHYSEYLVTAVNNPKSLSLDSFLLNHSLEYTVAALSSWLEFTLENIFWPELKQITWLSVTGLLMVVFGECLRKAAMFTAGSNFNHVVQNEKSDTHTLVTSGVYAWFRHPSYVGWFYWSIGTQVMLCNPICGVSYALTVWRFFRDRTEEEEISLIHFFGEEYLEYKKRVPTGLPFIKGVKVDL

Row | SMILES | Activity [2] [%] | other results
1 | CC(C)=CCC/C(C)=C/CC/C(C)=C/CSc1ccccc1C(=O)O [SALIRASIB] | – | IC50 [1]: 25.5 µM
2 | COc1ccc(-c2cn(CC/C(C)=C/CSCCC(=O)O)nn2)cc1 | 87 | –
3 | C/C(=C\CSCCC(=O)O)CCn1cc(Cc2ccccc2)nn1 | 82 | –
4 | CC(C)=CC/C(=C\CSC[C@H](NC(=O)c1ccccc1Oc1ccccc1)C(=O)O)CCc1ccc(-c2ccccc2)cc1 | – | IC50 [1]: 2.5 µM
5 | COC(=O)CCSC/C=C(\C)CCn1cc(CCc2ccccc2)nn1 | 69 | IC50 [1]: 41 µM
6 | C/C(=C\CSCCC(=O)O)CCn1cc(CCOC2CCCCO2)nn1 (centres undefined) | 90 | IC50 [1]: > 100 µM
7 | COC(=O)CCSC/C=C(\C)CCn1cc(CCOC2CCCCO2)nn1 (centres undefined) | 80 | –
8 | C/C(=C\CSCCC(=O)O)CCn1cc(CCc2ccc(-c3cccs3)cc2)nn1 | 63 | –
9 | CC(C)=CCC/C(C)=C/CCc1cn(CCCC(=O)O)nn1 | 90 | –
10 | CCCCCc1cn(CC/C(C)=C/CSCCC(=O)OC)nn1 | 76 | –
11 | CC(C)=CCC/C(C)=C/CC/C(C)=C/Cc1cn(CCCC(=O)O)nn1 | 83 | –
12 | C/C(=C\CSCCC(=O)O)CCn1cc(COc2ccc(-c3ccccc3)cc2)nn1 | 75 | –
13 | C/C(=C\CSCCC(=O)O)CCn1cc(CCc2cccc(-c3ccccc3)c2)nn1 | 74 | –
14 | COC(=O)CCSC/C=C(\C)CCn1cc(CCC(C)C)nn1 | 77 | –
15 | COC(=O)CCSC/C=C(\C)CCn1cc(-c2cccc3ccccc23)nn1 | 82 | IC50 (MEF [3]): 96 µM; IC50 (MEF [4]): > 100 µM
16 | C/C(=C\CSCCC(=O)O)CCn1cc(CCc2ccccc2)nn1 | 75 | –
17 | C/C(=C\CSCCC(=O)O)CCn1cc(-c2ccc(C(C)(C)C)cc2)nn1 | 88 | –
18 | C/C(=C\CSCCC(=O)O)CCn1cc(CCc2ccc(-c3ccccc3)cc2)nn1 | 43 | –
19 | C/C(=C\CSCCC(=O)O)CCn1cc(COc2ccccc2)nn1 | 89 | –
20 | C/C(=C\CSCCC(=O)O)CCn1cc(CCc2ccc(-c3cccc(C#N)c3)cc2)nn1 | 74 | –
21 | COC(=O)CCSC/C=C(\C)CCn1cc(COc2ccccc2)nn1 | 89 | –
22 | C/C(=C\CSCCC(=O)O)CCn1cc(-c2ccsc2)nn1 | 80 | –
23 | COC(=O)CCSC/C=C(\C)CCn1cc(COc2ccc(-c3ccccc3)cc2)nn1 | 67 | –
24 | COC(=O)CCSC/C=C(\C)CCn1cc(CC/C=C(\C)CCC=C(C)C)nn1 | 59 | –

Row | SMILES | Activity [2] [%] | other results
25 | COC(=O)CCSC/C=C(\C)CCn1cc(CCc2ccccc2-c2ccccc2)nn1 | 74 | –
26 | CC(C)=CCC/C(C)=C/CCc1cn(CCC(=O)O)nn1 | 75 | –
27 | COC(=O)CCSC/C=C(\C)CCn1cc(-c2ccsc2)nn1 | 82 | –
28 | COC(=O)CCSC/C=C(\C)CCn1cc(CCc2ccc(-c3ccc(-c4ccccc4)cc3)cc2)nn1 | 79 | –
29 | COC(=O)CCSC/C=C(\C)CCn1cc(CCc2cccc(-c3ccccc3)c2)nn1 | 65 | IC50 (MEF [3]): 55 µM; IC50 [1]: 29 µM; IC50 (MEF [4]): > 100 µM
30 | C/C(=C\CSCCC(=O)O)CCn1cc(CCc2ccc(-c3ccc(F)cc3)cc2)nn1 | 42 | –
31 | CC(C)=CCC/C(C)=C/CC/C(C)=C/Cc1cn(CC(=O)O)nn1 | 65 | –
32 | COC(=O)CCSC/C=C(\C)CCn1cc(CCc2ccc(-c3ccc(F)cc3)cc2)nn1 | 28 | –
33 | CCCCCc1cn(CC/C(C)=C/CSCCC(=O)O)nn1 | 77 | –
34 | CCCCCCCCCCc1cn(CC/C(C)=C/CSCCC(=O)OC)nn1 | 67 | –
35 | COC(=O)CCSC/C=C(\C)CCn1cc(-c2ccc(OC)cc2)nn1 | 91 | –
36 | CC(C)=CCC/C(C)=C/CC/C(C)=C/Cc1cn(CCC(=O)O)nn1 | 53 | –
37 | COC(=O)CCSC/C=C(\C)CCn1cc(-c2ccc(C(C)(C)C)cc2)nn1 | 84 | –
38 | C/C(=C\CSCCC(=O)O)CCn1cc(CCC(C)C)nn1 | 72 | –
39 | C/C(=C\CSCCC(=O)O)CCn1cc(-c2ccccc2)nn1 | 88 | –
40 | COC(=O)CCSC/C=C(\C)CCn1cc(CCc2ccc(-c3cccc(C#N)c3)cc2)nn1 | 30 | –
41 | COC(=O)CCSC/C=C(\C)CCn1cc(-c2ccccc2)nn1 | 89 | –
42 | COC(=O)CCSC/C=C(\C)CCn1cc(CCc2ccc(-c3cccs3)cc2)nn1 | 57 | –
43 | CC(C)=CCC/C(C)=C/CC/C(C)=C/Cc1cn(CCCCC(=O)O)nn1 | 73 | –
44 | C/C(=C\CSCCC(=O)O)CCn1cc(-c2cccc3ccccc23)nn1 | 77 | –
45 | COC(=O)CCSC/C=C(\C)CCn1cc(CCc2ccc(-c3ccccc3)cc2)nn1 | 14 | IC50 [5]: 8 µM; inhibition [6]: Active; IC50 (MEF [3]): 33 µM; IC50 [1]: 0.8 µM; IC50 (MEF [4]): > 100 µM
46 | CC(C)=CCC/C(C)=C/CC/C(C)=C/CCc1cn(CCC(=O)O)nn1 | 69 | –
47 | COC(=O)CCSC/C=C(\C)CCn1cc(Cc2ccccc2)nn1 | 80 | –
